We go through 38 compounds from ChEMBL document CHEMBL4014335, “Activation of Phenyl 4-(2-Oxo-3-alkylimidazolidin-1-yl)benzenesulfonates Prodrugs by CYP1A1 as New Antimitotics Targeting Breast Cancer Cells” (J Med Chem, 2017).

The subject of one test is M21. The test is described as follows: Antiproliferative activity against human M21 cells after 48 hrs by SRB assay. Conditions: M21, 48 h. Type of test: functional, cell-based. In outline: (§1)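 SRB assay run as in the NCI screen with slight modifications. Seeding: HT-29 5.0 x 10^3, M21 3.5 x 10^3, MCF7 7.5 x 10^3 cells; cells preincubated 24 h. Drug in DMSO added at 0.75 to 1.0 x 10^5 nM for 48 h. TCA fixation, sulforhodamine B staining, absorbance 530-565 nm. At least two experiments in triplicate; runs accepted only when relative SD < 10%.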
On the technique in general: The SRB assay estimates cell density from bound dye.

A further test has as its system HT-29. The test is described as follows: Antiproliferative activity against human HT-29 cells after 48 hrs by SRB assay. Type of test: functional, cell-based. Conditions: HT-29, 48 h. In outline:
as §1

The subject of the next test is MCF7. The test is described as follows: Antiproliferative activity against human MCF7 cells after 48 hrs by SRB assay. Type of test: functional, cell-based. Conditions: MCF7, 48 h. The essentials:
as §1

Test [1] can be described thus: Selectivity ratio of IC50 for human M21 cells to IC50 for human MCF7 cells. Type of test: functional. The essentials:
(§2)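 Ratio is IC50 in reference line over IC50 in sensitive line. […] Cells in DMEM with 5% calf serum at 37 °C. At least two experiments, triplicate cultures; assay accepted when relative SD < 10%.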

A short description of test [2]: Selectivity ratio of IC50 for human HT-29 cells to IC50 for human MCF7 cells. The class given is functional. In outline:
as §2

Regarding `CCN1CCN(c2ccc(S(=O)(=O)Oc3cccc(Br)c3)cc2)C1=O`, the figures for the IC50 in the test on M21, in the test on HT-29 and with MCF7 were 3.4 µM, 3.8 µM and 2.5 µM, respectively. For the same compound, the results for the “Ratio IC50” value in test [1] and in test [2] were 1.4 and 1.5, respectively.

Take `CCN1CCN(c2ccc(S(=O)(=O)Oc3cccc(F)c3)cc2)C1=O`: the IC50 (in general, the concentration needed to halve the response being measured) in the test on M21 is 11 µM; in the test on HT-29 it was above 100 µM; in the test with MCF7 it was above 100 µM.

`COc1ccc(OS(=O)(=O)c2ccc(N3CCN(C)C3=O)cc2)cc1OC`: the results for the IC50 in the test on M21, with HT-29 and with MCF7 were 8.5 µM, 12 µM and 12 µM, respectively. In addition, the “Ratio IC50” value is reported as 0.72 in test [1] and 1 in test [2].

On to `CN1CCN(c2ccc(S(=O)(=O)Oc3cc(Cl)c(Cl)cc3Cl)cc2)C1=O`, for which the half-inhibitory concentration (IC50) in the test on M21 worked out at 0.42 µM; with HT-29 it was 0.6 µM; in the test on MCF7, 0.63 µM. Further, the “Ratio IC50” value was 0.7 in test [1] and 1 in test [2].

Take `CCCCN1CCN(c2ccc(S(=O)(=O)Oc3cccc(I)c3)cc2)C1=O`: the IC50 in the test with M21 came to 23 µM; in the test with HT-29, 9.6 µM; in the test with MCF7, 0.058 µM. Also, the “Ratio IC50” value in test [1] is 400; in test [2], 170.

With `CCN1CCN(c2ccc(S(=O)(=O)Oc3cccc(Cl)c3)cc2)C1=O`, the results for the IC50 in the test on M21, with HT-29 and in the test with MCF7 were 3.9 µM, 6.8 µM and 5.4 µM, respectively. Further, the entries for the “Ratio IC50” value in test [1] and in test [2] were 0.7 and 1.3, respectively.

`CCCCN1CCN(c2ccc(S(=O)(=O)Oc3ccccc3)cc2)C1=O`: the IC50 is above 100 µM in the test with M21, above 100 µM in the test with HT-29 and 8.8 µM in the test with MCF7. Further, the “Ratio IC50” value in test [1] and in test [2] was above 11 throughout.

As to `CCCN1CCN(c2ccc(S(=O)(=O)Oc3cccc(F)c3)cc2)C1=O`, the figures for the IC50 with M21, in the test with HT-29 and in the test on MCF7 were 12 µM, 18 µM and 24 µM, respectively. Moreover, the “Ratio IC50” value in test [1] is 0.5; in test [2], 0.8.

As for `CCCCN1CCN(c2ccc(S(=O)(=O)Oc3ccc(OC)cc3)cc2)C1=O`, the 50% inhibitory concentration (IC50) is above 100 µM in the test on M21, 35 µM in the test on HT-29 and 2.5 µM in the test with MCF7. In addition, the figures for the “Ratio IC50” value in test [1] and in test [2] were above 39 and 14, respectively.

Turning to `COc1cccc(OS(=O)(=O)c2ccc(N3CCN(C)C3=O)cc2)c1`, the values for the IC50 in the test with M21, in the test with HT-29 and in the test on MCF7 were 1.6 µM, 2.5 µM and 3 µM, respectively. Besides, the results for the “Ratio IC50” value in test [1] and in test [2] were 0.6 and 0.8, respectively.

Turning to `CN1CCN(c2ccc(S(=O)(=O)Oc3cccc(Cl)c3)cc2)C1=O`, the IC50 in the test with M21 stood at 1.6 µM; with HT-29, 2.1 µM; with MCF7, 2.2 µM. Besides, the “Ratio IC50” value in test [1] was 0.7; in test [2], 0.9.

As to `COc1cc(OC)cc(OS(=O)(=O)c2ccc(N3CCN(C)C3=O)cc2)c1`, the IC50 in the test on M21 is 0.082 µM; in the test with HT-29, 0.19 µM; in the test on MCF7, 0.23 µM. The results for the “Ratio IC50” value in test [1] and in test [2] were 0.4 and 0.9, respectively.

As for `CN1CCN(c2ccc(S(=O)(=O)Oc3cccc([N+](=O)[O-])c3)cc2)C1=O`, the IC50 in the test with M21 was 23 µM; in the test with HT-29, 26 µM; in the test with MCF7 it was above 100 µM.

For the compound `CCCCN1CCN(c2ccc(S(=O)(=O)Oc3cccc(OC)c3)cc2)C1=O`, the IC50 was 30 µM in the test on M21, 13 µM in the test on HT-29 and 0.49 µM in the test with MCF7. In addition, the figures for the “Ratio IC50” value in test [1] and in test [2] were 61 and 27, respectively.

For `CN1CCN(c2ccc(S(=O)(=O)Oc3cccc(I)c3)cc2)C1=O`, the IC50 turned out to be 0.4 µM with M21, 0.59 µM in the test on HT-29 and 0.56 µM with MCF7. Moreover, the “Ratio IC50” value in test [1] is 0.7; in test [2], 1.1.

Consider `CCCN1CCN(c2ccc(S(=O)(=O)Oc3cccc([N+](=O)[O-])c3)cc2)C1=O`, for which the IC50 in the test on M21 is 38 µM; in the test with HT-29, above 100 µM; in the test with MCF7, 19 µM. Further, the “Ratio IC50” value is 2 in test [1] and above 5.3 in test [2].

Regarding `CN1CCN(c2ccc(S(=O)(=O)Oc3ccc(F)cc3)cc2)C1=O`, the 50% inhibitory concentration (IC50) in the test on M21, with HT-29 and in the test with MCF7 was above 100 µM in each case.

Regarding `CCN1CCN(c2ccc(S(=O)(=O)Oc3ccccc3OC)cc2)C1=O`, the concentration for half-maximal inhibition (IC50) with M21, in the test with HT-29 and in the test with MCF7 was above 100 µM throughout.

As for `CCN1CCN(c2ccc(S(=O)(=O)Oc3cccc(OC)c3)cc2)C1=O`, the half-maximal inhibitory concentration (IC50) turned out to be 7 µM in the test on M21, 22 µM in the test with HT-29 and 14 µM in the test with MCF7. Also, the “Ratio IC50” value in test [1] is 0.5; in test [2] it was 1.6.

Take `CN1CCN(c2ccc(S(=O)(=O)Oc3c(Cl)cc(Cl)cc3Cl)cc2)C1=O`: the 50% inhibitory concentration (IC50) with M21 is 1.7 µM; in the test with HT-29 it was 2.5 µM; with MCF7, 2.9 µM. Besides, the “Ratio IC50” value in test [1] is 0.6; in test [2], 0.9.

With `CCCN1CCN(c2ccc(S(=O)(=O)Oc3cccc(C)c3)cc2)C1=O`, the IC50 in the test with M21 was 28 µM; in the test with HT-29, 65 µM; in the test on MCF7, 86 µM. Moreover, the entries for the “Ratio IC50” value in test [1] and in test [2] were 0.3 and 0.8, respectively.

On to `COc1cc(OS(=O)(=O)c2ccc(N3CCN(C)C3=O)cc2)cc(OC)c1OC`, for which the IC50 with M21 amounted to 0.054 µM; with HT-29, 0.062 µM; in the test with MCF7 it was 0.12 µM. For the same compound, the “Ratio IC50” value in test [1] and in test [2] was 0.5 each time.

`CCCN1CCN(c2ccc(S(=O)(=O)Oc3ccccc3CC)cc2)C1=O`: the figures for the IC50 with M21, in the test with HT-29 and with MCF7 were above 50 µM, above 100 µM and 2.3 µM, respectively. Moreover, the “Ratio IC50” value in test [1] is above 22; in test [2], above 43.

Turning to `CCN1CCN(c2ccc(S(=O)(=O)Oc3ccc(OC)cc3)cc2)C1=O`, the IC50 in the test on M21 was 26 µM; with HT-29, 60 µM; in the test on MCF7, above 100 µM.

As to `CCN1CCN(c2ccc(S(=O)(=O)Oc3ccc(OC)c(OC)c3)cc2)C1=O`, the concentration for half-maximal inhibition (IC50) was 35 µM in the test with M21, 37 µM in the test on HT-29 and 39.1 µM in the test on MCF7. For the same compound, the “Ratio IC50” value in test [1] was 0.9; in test [2], 1.

Regarding `CN1CCN(c2ccc(S(=O)(=O)Oc3ccc(Cl)cc3)cc2)C1=O`, the IC50 in the test with M21 is 43 µM; with HT-29, 12 µM; with MCF7 it was above 100 µM.

Consider `CCCN1CCN(c2ccc(S(=O)(=O)Oc3cc(OC)cc(OC)c3)cc2)C1=O`, for which the values for the IC50 with M21, in the test on HT-29 and with MCF7 were 33 µM, 16 µM and 0.27 µM, respectively. The “Ratio IC50” value in test [1] is on record as 120; in test [2], 59.

Take `CCN1CCN(c2ccc(S(=O)(=O)Oc3cc(OC)cc(OC)c3)cc2)C1=O`: the IC50 was 4.2 µM in the test with M21, 4.3 µM in the test with HT-29 and 3.5 µM in the test on MCF7. In addition, the “Ratio IC50” value in test [1] and in test [2] was 1.2 each time.

For `CCCN1CCN(c2ccc(S(=O)(=O)Oc3ccccc3C)cc2)C1=O`, the IC50 in the test on M21, in the test on HT-29 and with MCF7 was above 100 µM in each case.

In the case of `Cc1ccccc1OS(=O)(=O)c1ccc(N2CCN(C)C2=O)cc1`, the 50% inhibitory concentration (IC50) in the test on M21 was 2.9 µM; with HT-29, 4.8 µM; with MCF7 it was 5.6 µM. Also, the “Ratio IC50” value in test [1] is given as 0.5; in test [2], 0.9.

Take `Cc1ccc(OS(=O)(=O)c2ccc(N3CCN(C)C3=O)cc2)cc1`: the IC50 in the test on M21, with HT-29 and in the test on MCF7 was above 100 µM each time.

Regarding `CCN1CCN(c2ccc(S(=O)(=O)Oc3cc(OC)c(OC)c(OC)c3)cc2)C1=O`, the figures for the IC50 in the test on M21, with HT-29 and in the test on MCF7 were 0.87 µM, 0.64 µM and 0.7 µM, respectively. In addition, the “Ratio IC50” value in test [1] came out at 1.2; in test [2], 0.9.

In the case of `CN1CCN(c2ccc(S(=O)(=O)Oc3cccc(Br)c3)cc2)C1=O`, the IC50 was 1.3 µM with M21, 1.3 µM in the test on HT-29 and 1.5 µM in the test on MCF7. The “Ratio IC50” value in test [1] is reported as 0.9; in test [2], 0.8.

Turning to `CN1CCN(c2ccc(S(=O)(=O)Oc3cccc(F)c3)cc2)C1=O`, the IC50 is 5.8 µM with M21, above 100 µM with HT-29 and above 100 µM in the test with MCF7.

`Cc1ccc(OS(=O)(=O)c2ccc(N3CCN(C)C3=O)cc2)c(C)c1`: the IC50 is 1.8 µM in the test on M21, 3 µM in the test with HT-29 and 2.5 µM with MCF7. The “Ratio IC50” value is listed as 0.7 in test [1] and 1.2 in test [2].

With `CCCCN1CCN(c2ccc(S(=O)(=O)Oc3cccc(Cl)c3)cc2)C1=O`, the figures for the IC50 in the test with M21, in the test with HT-29 and in the test on MCF7 were 90 µM, 21 µM and 0.11 µM, respectively. In addition, the results for the “Ratio IC50” value in test [1] and in test [2] were 820 and 190, respectively.

On to `COc1ccc(OS(=O)(=O)c2ccc(N3CCN(C)C3=O)cc2)cc1`, for which the IC50 in the test on M21 is above 100 µM; with HT-29 it was above 100 µM; with MCF7, 95 µM. Besides, the “Ratio IC50” value in test [1] and in test [2] was above 1.1 each time.

Regarding `CCCN1CCN(c2ccc(S(=O)(=O)Oc3c(Cl)cc(Cl)cc3Cl)cc2)C1=O`, the results for the IC50 with M21, with HT-29 and in the test on MCF7 were 56 µM, 56 µM and above 100 µM, respectively.
